# pIC50: −log10 of the molar value.
# Assays:
# NCI-H460 [1] = experiment: Cytotoxicity against human NCI-H460 cells assessed as cell death in serum free medium at 1000 nM after 12 hrs by Hoechst 33342/propidium iodide staining based fluorescence microscopy; format: functional
# Summary of the method: (§1)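 NCI-H460 human lung cancer cells exposed 12 h to 10 nM–10 μM drug, including a 50 nM single-concentration test. Nuclei were stained with Hoechst 33342 and necrotic cells with propidium iodide. Apoptotic cells were scored by condensed or fragmented blue nuclei and necrotic cells by red PI staining. Total cell death (apoptosis plus necrosis) was recorded; N = 6.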
# NCI-H460 [2] = experiment: Cytotoxicity against human NCI-H460 cells assessed as cell death in serum free medium at 10000 nM after 12 hrs by Hoechst 33342/propidium iodide staining based fluorescence microscopy; format: functional; summary of the method: as §1
# NCI-H460 [3] = experiment: Ratio of digitoxin IC50 to compound IC50 for human NCI-H460 cells after 12 hrs by Hoechst 33342/propidium iodide staining based fluorescence microscopy; format: functional
# NCI-H460 [4] = experiment: Cytotoxicity against human NCI-H460 cells assessed as cell viability at 1000 nM after 48 hrs by MTT assay; format: functional; conditions: NCI-H460, 48 h, read-out: Activity
# Summary of the method: (§2)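 Viability of NCI-H460 cells was measured by MTT (mitochondrial enzymatic activity) after 48 h exposure, within a dose series spanning 1 nM–10 μM. N = 9, analysed by two-way ANOVA.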
# NCI-H460 [5] = experiment: Cytotoxicity against human NCI-H460 cells assessed as cell viability after 48 hrs by MTT assay; format: functional; conditions: NCI-H460, 48 h
# Summary of the method: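 NCI-H460 cells were exposed to drug for 48 h, and viability was read by MTT as mitochondrial enzymatic activity. GI50 was derived from dose-response curves (1 nM–10 μM). Values are from three independent experiments with duplicate determinations, given with standard error of the mean.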
# NCI-H460 [6] = experiment: Cytotoxicity against human NCI-H460 cells assessed as cell viability at 50 nM after 48 hrs by MTT assay; format: functional; conditions: NCI-H460, 48 h, read-out: Activity; summary of the method: as §2
# NCI-H460 [7] = experiment: Cytotoxicity against human NCI-H460 cells assessed as cell death in serum free medium at 100 nM after 12 hrs by Hoechst 33342/propidium iodide staining based fluorescence microscopy; format: functional; summary of the method: as §1
# NCI-H460 [8] = experiment: Cytotoxicity against human NCI-H460 cells assessed as cell death in serum free medium at 250 nM after 12 hrs by Hoechst 33342/propidium iodide staining based fluorescence microscopy; format: functional; summary of the method: as §1
# NCI-H460 [9] = experiment: Cytotoxicity against human NCI-H460 cells assessed as cell death in serum free medium at 50 nM after 12 hrs by Hoechst 33342/propidium iodide staining based fluorescence microscopy; format: functional; summary of the method: as §1
# NCI-H460 [10] = experiment: Cytotoxicity against human NCI-H460 cells assessed as cell viability at 25 nM after 48 hrs by MTT assay; format: functional; conditions: NCI-H460, 48 h, read-out: Activity; summary of the method: as §2
# NCI-H460 [11] = experiment: Cytotoxicity against human NCI-H460 cells assessed as cell death in serum free medium at 10 nM after 12 hrs by Hoechst 33342/propidium iodide staining based fluorescence microscopy; format: functional; summary of the method: as §1
# NCI-H460 [12] = experiment: Cytotoxicity against human NCI-H460 cells assessed as cell death in serum free medium at 500 nM after 12 hrs by Hoechst 33342/propidium iodide staining based fluorescence microscopy; format: functional; summary of the method: as §1
# NCI-H460 [13] = experiment: Cytotoxicity against human NCI-H460 cells assessed as cell death in serum free medium at 25 nM after 12 hrs by Hoechst 33342/propidium iodide staining based fluorescence microscopy; format: functional; summary of the method: as §1
# NCI-H460 [14] = experiment: Induction of apoptosis in human NCI-H460 cells in serum free medium after 12 hrs by Hoechst 33342/propidium iodide staining based fluorescence microscopy; format: functional, cell-based; conditions: for pIC50: NCI-H460, 12 h
# Summary of the method: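 NCI-H460 cells treated for 12 h at 10 nM to 10 μM. Total cell death (apoptosis plus necrosis) scored by Hoechst 33342/propidium iodide staining, with N = 6 and two-way ANOVA. IC50 obtained by nonlinear regression. Table values are the mean of three independent experiments with duplicate determinations.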
# NCI-H460 [15] = experiment: Cytotoxicity against human NCI-H460 cells assessed as cell viability at 10 nM after 48 hrs by MTT assay; format: functional; conditions: NCI-H460, 48 h, read-out: Activity; summary of the method: as §2
# NCI-H460 [16] = experiment: Cytotoxicity against human NCI-H460 cells assessed as cell death in serum free medium at 75 nM after 12 hrs by Hoechst 33342/propidium iodide staining based fluorescence microscopy; format: functional; summary of the method: as §1
# NCI-H460 [17] = experiment: Growth inhibition of human NCI-H460 cells after 48 hrs by MTT assay; format: functional
# Summary of the method: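 NCI-H460 viability measured by MTT (mitochondrial enzymatic activity) after 48 h exposure at 1 nM to 10 μM. GI50 derived from dose-response curves, with N = 9 and two-way ANOVA. Values are the mean of three independent experiments with duplicate determinations.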
# NCI-H460 [18] = experiment: Cytotoxicity against human NCI-H460 cells assessed as cell viability at 500 nM after 48 hrs by MTT assay; format: functional; conditions: NCI-H460, 48 h, read-out: Activity; summary of the method: as §2
# NCI-H460 [19] = experiment: Induction of apoptosis in human NCI-H460 cells in serum free medium at 50 nM after 12 hrs by Hoechst 33342/propidium iodide staining based fluorescence microscopy; format: functional
# Summary of the method: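 NCI-H460 cells exposed to a single 50 nM concentration for 12 h. Cells stained with Hoechst 33342 and propidium iodide. Blue cells with condensed or fragmented nuclei were scored as apoptotic and red, ruptured cells as necrotic. Result given as % apoptotic cell death; N = 6, one-way ANOVA.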
# NCI-H460 [20] = experiment: Cytotoxicity against human NCI-H460 cells assessed as cell viability at 1 nM after 48 hrs by MTT assay; format: functional; conditions: NCI-H460, 48 h, read-out: Activity; summary of the method: as §2
# NCI-H460 [21] = experiment: Cytotoxicity against human NCI-H460 cells assessed as cell viability at 100 nM after 48 hrs by MTT assay; format: functional; conditions: NCI-H460, 48 h, read-out: Activity; summary of the method: as §2
Structure (SMILES),Activity (NCI-H460 [1]) [%],Activity (NCI-H460 [2]) [%],viability at 1 µM (NCI-H460 [4]) [%],GI50 (NCI-H460 [5]) [nM],viability at 0.05 µM (NCI-H460 [6]) [%],Activity (NCI-H460 [7]) [%],Activity (NCI-H460 [8]) [%],Activity (NCI-H460 [9]) [%],viability at 0.025 µM (NCI-H460 [10]) [%],Activity (NCI-H460 [11]) [%],Activity (NCI-H460 [12]) [%],Activity (NCI-H460 [13]) [%],Activity (NCI-H460 [14]),pIC50 (NCI-H460 [14]),viability at 0.01 µM (NCI-H460 [15]) [%],Activity (NCI-H460 [16]) [%],GI50 (NCI-H460 [17]),"GI50 (NCI-H460 [17]; NCI-H460, 48 h) [nM]",viability at 0.5 µM (NCI-H460 [18]) [%],Activity (NCI-H460 [19]) [%],other results
C[C@@H]1O[C@@H](O[C@H]2CC[C@@]3(C)[C@H](CC[C@@H]4[C@@H]3CC[C@]3(C)[C@@H](C5=CC(=O)OC5)CC[C@]43O)C2)[C@H](O)[C@H](O)[C@H]1O,100,100,5.46,2.1,7.16,89.5,100,48.79,8.72,16.47,100,24.53,Dose-dependent effect,7.29,11.8,78.16,Dose-dependent effect,2,5.81,41.603,Ratio IC50 (NCI-H460 [3]): 4; viability at 0.001 µM (NCI-H460 [20]): 77.8%; viability at 0.1 µM (NCI-H460 [21]): 6.11%
CCC[C@@H]1O[C@@H](O[C@H]2CC[C@@]3(C)[C@H](CC[C@@H]4[C@@H]3CC[C@]3(C)[C@@H](C5=CC(=O)OC5)CC[C@]43O)C2)[C@H](O)[C@H](O)[C@H]1O,100,100,5.81,4.88,9.27,52.06,84.94,23.16,16.1,15.86,100,20.15,Dose-dependent effect,6.94,39.3,34.1,Dose-dependent effect,5,5.87,15.692,viability at 0.001 µM (NCI-H460 [20]): 81.4%; viability at 0.1 µM (NCI-H460 [21]): 7.06%
CC[C@@H]1O[C@@H](O[C@H]2CC[C@@]3(C)[C@H](CC[C@@H]4[C@@H]3CC[C@]3(C)[C@@H](C5=CC(=O)OC5)CC[C@]43O)C2)CC[C@H]1O,100,100,4.5,2.19,8.21,69.05,87.87,22.56,9.23,13.46,99.58,19.43,Dose-dependent effect,7.06,20.6,39.69,Dose-dependent effect,2,5.41,18.75,viability at 0.001 µM (NCI-H460 [20]): 73.3%; viability at 0.1 µM (NCI-H460 [21]): 6.81%
CC(C)[C@@H]1O[C@@H](O[C@H]2CC[C@@]3(C)[C@H](CC[C@@H]4[C@@H]3CC[C@]3(C)[C@@H](C5=CC(=O)OC5)CC[C@]43O)C2)[C@H](O)[C@H](O)[C@H]1O,100,100,5.76,6.32,22.8,45.94,73.97,24.42,35,12.81,100,19.33,Dose-dependent effect,6.89,47.3,37.08,Dose-dependent effect,6,6.11,15.425,viability at 0.001 µM (NCI-H460 [20]): 77.4%; viability at 0.1 µM (NCI-H460 [21]): 9.88%
CC(C)C[C@@H]1O[C@@H](O[C@H]2CC[C@@]3(C)[C@H](CC[C@@H]4[C@@H]3CC[C@]3(C)[C@@H](C5=CC(=O)OC5)CC[C@]43O)C2)[C@H](O)[C@H](O)[C@H]1O,100,100,5.9,13.4,26.1,36.73,68.62,17.66,40.6,12.15,100,14.36,Dose-dependent effect,6.78,57.7,24.5,Dose-dependent effect,13,6.69,9.9487,viability at 0.001 µM (NCI-H460 [20]): 82.4%; viability at 0.1 µM (NCI-H460 [21]): 12.4%
CC[C@@H]1O[C@@H](O[C@H]2CC[C@@]3(C)[C@H](CC[C@@H]4[C@@H]3CC[C@]3(C)[C@@H](C5=CC(=O)OC5)CC[C@]43O)C2)[C@H](O)[C@H](O)[C@H]1O,100,100,5.71,2.14,8.28,80.15,98.51,42.16,10.3,15.02,100,24.93,Dose-dependent effect,7.24,20,71.83,Dose-dependent effect,2,6.13,30.625,viability at 0.001 µM (NCI-H460 [20]): 73.2%; viability at 0.1 µM (NCI-H460 [21]): 6.64%
